Assay results published in publication PMC3781598 (Pharmaceutical research, 2013).
Values after ≈ are worked out from the molar mass of the structure shown. “Also recorded” adds a separate entry of the source.

Tests used:
CYP2A6 / CYP2A13 = assay: Coumarin metabolism assay; conditions: human, pH 7.4, probe coumarin (7-hydroxylation), Selectivity Ki (2A6)/ Ki (2A13), ratio of the CYP2A6 value to the CYP2A13 value
human CYP2A13 [1] = target: T1, human CYP2A13 (Homo sapiens, UniProt Q16696); assay: Coumarin metabolism assay
T1 sequence (Q16696 with tags, fused parts or gaps limits assumed): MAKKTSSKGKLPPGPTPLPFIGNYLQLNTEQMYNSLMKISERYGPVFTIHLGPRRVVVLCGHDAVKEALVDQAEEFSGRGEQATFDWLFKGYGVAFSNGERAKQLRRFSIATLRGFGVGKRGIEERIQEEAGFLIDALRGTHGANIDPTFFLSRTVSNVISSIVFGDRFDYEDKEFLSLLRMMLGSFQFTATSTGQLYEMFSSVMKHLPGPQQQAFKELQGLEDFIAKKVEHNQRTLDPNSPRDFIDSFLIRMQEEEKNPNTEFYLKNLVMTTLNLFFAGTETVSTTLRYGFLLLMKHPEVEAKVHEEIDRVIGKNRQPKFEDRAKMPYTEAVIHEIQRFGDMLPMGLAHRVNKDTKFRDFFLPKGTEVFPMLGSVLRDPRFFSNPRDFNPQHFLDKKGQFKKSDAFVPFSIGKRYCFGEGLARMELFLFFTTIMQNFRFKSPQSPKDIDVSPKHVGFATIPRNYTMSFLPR

human CYP2A13 [2] = target: T2, human CYP2A13 (Homo sapiens, UniProt Q16696); assay: Spectral ligand binding assay; conditions: for Spectral shift type 2A13: UV/Vis difference spectra
T2 sequence (Q16696 25-494): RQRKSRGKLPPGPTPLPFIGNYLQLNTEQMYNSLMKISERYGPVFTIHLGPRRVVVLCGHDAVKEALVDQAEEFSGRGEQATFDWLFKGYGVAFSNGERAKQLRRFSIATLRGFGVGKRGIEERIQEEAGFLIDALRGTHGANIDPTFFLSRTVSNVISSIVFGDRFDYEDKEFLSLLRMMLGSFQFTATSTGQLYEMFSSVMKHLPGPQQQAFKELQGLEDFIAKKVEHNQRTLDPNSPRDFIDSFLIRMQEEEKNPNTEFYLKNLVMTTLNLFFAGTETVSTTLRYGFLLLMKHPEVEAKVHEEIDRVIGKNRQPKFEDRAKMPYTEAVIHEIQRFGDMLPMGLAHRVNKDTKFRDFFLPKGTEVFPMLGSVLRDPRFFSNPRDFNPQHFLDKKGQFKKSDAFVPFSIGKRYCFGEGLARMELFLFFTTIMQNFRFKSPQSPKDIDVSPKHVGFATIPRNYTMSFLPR

[3] = Metabolic stability in wild type mouse liver microsomes; assay type: in vitro ADME; conditions: pH 7.4
Method in brief: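 Microsomes from B6 Cyp2a(4/5)bgs-null (CYP2A/CYP2B knockout) or side-by-side wild-type mouse lung and liver, at 0.1 mg protein/ml. Buffer was 50 mM potassium phosphate pH 7.4, 3 mM MgCl2, 1 mM EDTA. […] Parent loss by LC/MS/MS. Single-exponential kel converted to T1/2; CLint = kel × volume/mg protein.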

[4] = Aqueous solubility, shake-flask incubation method; assay type: physicochemical; conditions: phosphate-buffered saline, pH 7.4, aqueous buffer, thermodynamic from solid
Method in brief: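 Shake-flask equilibration of test compound in phosphate-buffered saline, pH 7.4, for 24 h at room temperature.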

human CYP2A6 = target: T3, human CYP2A6 (Homo sapiens, UniProt P11509); assay: Spectral ligand binding assay; conditions: for Kd 2A6: spectral titration, ≥ = minimal Kd value
T3 sequence (P11509 with tags, fused parts or gaps limits assumed): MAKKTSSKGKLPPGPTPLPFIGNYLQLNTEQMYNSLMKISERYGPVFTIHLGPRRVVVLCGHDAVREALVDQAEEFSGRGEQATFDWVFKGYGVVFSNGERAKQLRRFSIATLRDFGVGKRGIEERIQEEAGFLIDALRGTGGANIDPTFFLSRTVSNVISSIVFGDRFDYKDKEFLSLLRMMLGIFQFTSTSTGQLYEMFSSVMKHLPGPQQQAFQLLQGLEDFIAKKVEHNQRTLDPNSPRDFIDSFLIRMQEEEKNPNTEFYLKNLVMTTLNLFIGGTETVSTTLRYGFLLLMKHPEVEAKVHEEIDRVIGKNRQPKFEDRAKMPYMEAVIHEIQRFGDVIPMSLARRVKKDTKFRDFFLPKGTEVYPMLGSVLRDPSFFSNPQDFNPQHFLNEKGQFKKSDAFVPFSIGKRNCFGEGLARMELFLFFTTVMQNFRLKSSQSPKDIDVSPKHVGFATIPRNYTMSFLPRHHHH

CYP1A2 = target: T4, CYP1A2 (Homo sapiens, UniProt P05177); assay: Metabolic stability phenotyping with recombinantly expressed CYPs; assay type: in vitro ADME; conditions: for half-life at 1 μM: human, recombinant CYP1A2, pH 7.4
T4 sequence (P05177 2-516 limits assumed): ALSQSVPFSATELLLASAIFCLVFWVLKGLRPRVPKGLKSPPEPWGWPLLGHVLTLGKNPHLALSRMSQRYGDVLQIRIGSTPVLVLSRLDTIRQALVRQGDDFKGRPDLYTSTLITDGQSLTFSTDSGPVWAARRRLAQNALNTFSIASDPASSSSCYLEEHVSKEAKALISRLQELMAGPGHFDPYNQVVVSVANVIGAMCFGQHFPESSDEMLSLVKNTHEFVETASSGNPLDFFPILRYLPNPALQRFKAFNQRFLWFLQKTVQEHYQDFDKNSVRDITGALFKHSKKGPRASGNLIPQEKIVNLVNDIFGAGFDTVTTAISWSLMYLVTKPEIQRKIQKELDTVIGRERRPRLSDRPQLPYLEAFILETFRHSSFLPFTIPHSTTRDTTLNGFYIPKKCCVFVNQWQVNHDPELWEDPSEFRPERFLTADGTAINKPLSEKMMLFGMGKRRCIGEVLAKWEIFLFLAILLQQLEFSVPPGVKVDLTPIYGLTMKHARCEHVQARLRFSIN
Method in brief: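 Each recombinant human CYP at 100 pmol/ml with 1 μM test compound in potassium phosphate pH 7.4, 3.33 mM MgCl2. Prewarmed 10 min at 37 °C, then started with NADPH regenerating system; no-NADPH buffer controls. Aliquots at 0–45 min quenched in methanol with buspirone internal standard. MS peak-area ratios gave ln(ratio)-vs-time slope, converted to T1/2. Duplicates.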

[5] = Metabolic stability in lung microsomes; assay type: in vitro ADME, male B6C2F1 mouse; conditions: for half-life at 1 μM / microsomal CLint at 1 μM: male, B6C2F1, mouse, lung microsomes, pH 7.4; for Percent Loss of Substrate: mouse lung microsomes, 1 μM, 20-minute incubation
Method in brief: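 Pooled liver or lung microsomes (male B6C2F1 mouse, male Sprague-Dawley rat, human) at 1.0 mg protein/ml in 50 mM potassium phosphate pH 7.4, 3 mM MgCl2, 1 mM EDTA. […] Stopped at 0, 5, 10, 20 min with acetonitrile containing antipyrene, then LC/MS/MS. Single-exponential kel gave T1/2. CLint = kel × incubation volume/mg protein.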

[6] = Kd 2A13, spectral titration, ≥ = minimal Kd value

Ki (human CYP2A13 [1]) [µM]	Kd (human CYP2A13 [2]; [6]) [µM]	Kd (human CYP2A13 [2]; Kd CYP2A13, follow-up titration of HTS hit, Figure 1D) [µM]	Spectral shift type 2A13 (human CYP2A13 [2])	half-life at 1 μM [3] [h]	microsomal CLint at 1 μM [3] [µL/min/mg]	solubility at 24 h [4] [µM]	spectral shift with 2A6 (human CYP2A6; follow-up titration of HTS hit, Figure 1D)	half-life at 1 μM (CYP1A2) [h]	half-life at 1 μM [5] [min]	microsomal CLint at 1 μM [5] [µL/min/mg]	Percent Loss of Substrate [5] [%]	Average T1/2 CYP1A2 (CYP1A2; recombinant enzyme 100 pmol/ml, 1 μM compound)	Structure (SMILES)	selectivity ratio at 10 min (CYP2A6 / CYP2A13)	Kd 2A6 (human CYP2A6)
38.1	5.2	~2	I	1.22	95.3	184 (≈ 42.3 µg/mL)	no spectral shift	20.2	1.3	551	100	–	Fc1cccc(Cl)c1CN1CCOCC1 [Compound 7, 4-(2-chloro-6-fluorobenzyl)morpholine]	7.5	did not cause a spectral shift; also recorded: No ^** Spectral Shift
39.7 ± 4.3	5.9 ± 3.4	–	I	–	–	180 (≈ 38.1 µg/mL)	–	38.6	1.6	433	99.9	essentially no loss	Clc1ccccc1CN1CCOCC1 [Compound 3, 4-(2-chlorobenzyl)morpholine]	≥ 25	No ^** Spectral Shift
